How the values were obtained:
[1] = molecular target: T1, Polyunsaturated fatty acid 5-lipoxygenase (Homo sapiens, UniProt P09917); experiment: Inhibition of human recombinant 5-LOX expressed in Escherichia coli BL21 incubated for 10 mins in presence of arachidonic acid by RP-HPLC based cell-free assay
T1 sequence (P09917 whole entry): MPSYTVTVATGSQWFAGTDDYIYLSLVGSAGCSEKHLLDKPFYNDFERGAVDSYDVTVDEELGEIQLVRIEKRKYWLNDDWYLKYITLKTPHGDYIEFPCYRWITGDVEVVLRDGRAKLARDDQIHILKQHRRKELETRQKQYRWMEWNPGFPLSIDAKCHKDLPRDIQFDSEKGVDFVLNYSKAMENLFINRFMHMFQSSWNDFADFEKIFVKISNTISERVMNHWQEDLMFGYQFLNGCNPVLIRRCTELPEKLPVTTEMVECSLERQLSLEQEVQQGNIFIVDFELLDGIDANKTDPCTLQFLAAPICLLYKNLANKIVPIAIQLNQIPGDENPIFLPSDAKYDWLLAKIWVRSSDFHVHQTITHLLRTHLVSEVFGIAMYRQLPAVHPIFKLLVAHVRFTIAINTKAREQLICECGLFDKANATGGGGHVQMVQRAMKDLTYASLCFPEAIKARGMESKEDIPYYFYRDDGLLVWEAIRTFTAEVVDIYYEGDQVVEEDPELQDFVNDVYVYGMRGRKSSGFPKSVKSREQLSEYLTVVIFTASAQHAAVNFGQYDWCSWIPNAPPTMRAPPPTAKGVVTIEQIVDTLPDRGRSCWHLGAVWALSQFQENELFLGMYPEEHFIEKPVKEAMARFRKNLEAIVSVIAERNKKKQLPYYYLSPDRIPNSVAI
In short: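 Recombinant human 5-LO, semi-purified from a 40,000 × g lysate supernatant on ATP-agarose, diluted in ice-cold PBS with 1 mM EDTA and 1 mM ATP. Preincubated 10 min at 4 °C with compound or 0.1% DMSO, warmed 30 s at 37 °C, then started with 2 mM CaCl₂ plus 20 µM AA. Reaction 10 min at 37 °C, stopped with cold methanol, products by RP-HPLC. IC₅₀ from 4–5 concentrations.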

[2] = molecular target: T1, Polyunsaturated fatty acid 5-lipoxygenase; experiment: Inhibition of 5-LOX in A23187-stimulated human blood PMNL assessed as reduction in lipoxygenase products formation pre-incubated for 15 mins followed by stimulation with A23187 for 10 mins by RP-HPLC based cell based assay
In short: (§1)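 Human PMNL (5 × 10⁶ in 1 ml PBS pH 7.4, 1 mg/ml glucose, 1 mM CaCl₂), preincubated 15 min at 37 °C with compound or 0.1% DMSO, then stimulated 10 min at 37 °C with A23187, with or without AA. 5-LO products measured. Values are mean ± S.E. of 3–4 independent experiments. IC₅₀ read graphically from 4–5 concentrations.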

[3] = molecular target: T1, Polyunsaturated fatty acid 5-lipoxygenase; experiment: Inhibition of 5-LOX in A23187-stimulated human blood PMNL assessed as reduction in lipoxygenase products formation in presence of arachidonic acid pre-incubated for 15 mins followed by stimulation with A23187 for 10 mins by RP-HPLC based cell based assay; in short: as §1
[4] = molecular target: T2, Polyunsaturated fatty acid lipoxygenase ALOX15 (Homo sapiens) (UniProt P16050); experiment: Inhibition of 15-LOX-1 in human blood PMNL assessed as remaining activity by measuring 15-HETE synthesis at 10 uM
T2 sequence (whole entry): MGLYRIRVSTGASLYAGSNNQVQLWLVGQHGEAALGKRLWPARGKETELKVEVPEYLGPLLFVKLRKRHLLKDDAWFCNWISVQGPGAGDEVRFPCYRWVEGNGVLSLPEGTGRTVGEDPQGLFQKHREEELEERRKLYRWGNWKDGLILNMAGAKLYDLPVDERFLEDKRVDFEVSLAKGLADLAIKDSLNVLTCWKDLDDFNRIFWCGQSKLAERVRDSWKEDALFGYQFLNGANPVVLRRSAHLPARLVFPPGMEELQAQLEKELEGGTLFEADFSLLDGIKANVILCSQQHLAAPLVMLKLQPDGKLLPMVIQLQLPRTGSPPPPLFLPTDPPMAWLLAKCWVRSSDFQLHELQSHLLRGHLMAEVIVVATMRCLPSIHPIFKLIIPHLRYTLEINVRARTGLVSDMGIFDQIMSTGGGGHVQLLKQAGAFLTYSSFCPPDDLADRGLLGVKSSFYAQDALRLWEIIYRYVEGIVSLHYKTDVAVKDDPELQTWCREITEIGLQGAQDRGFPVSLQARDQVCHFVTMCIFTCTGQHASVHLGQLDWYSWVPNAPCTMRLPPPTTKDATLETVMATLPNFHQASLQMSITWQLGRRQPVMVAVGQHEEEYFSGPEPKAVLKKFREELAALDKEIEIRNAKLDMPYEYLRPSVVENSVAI
In short: (§2)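 PMNL isolated from heparinized blood of fasted healthy donors by dextran sedimentation and Nycoprep centrifugation, with hypotonic lysis of erythrocytes. Cells at 5 × 10⁶ in 1 ml PBS pH 7.4 with 1 mg/ml glucose and 1 mM CaCl₂, preincubated 15 min at 37 °C with compound or 0.1% DMSO vehicle, then stimulated 10 min at 37 °C. 12-HETE or 15-HETE formation measured.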

[5] = molecular target: T3, Polyunsaturated fatty acid lipoxygenase ALOX12 (Homo sapiens) (UniProt P18054); experiment: Inhibition of 12-LOX in human blood PMNL assessed as remaining activity by measuring 12-HETE synthesis at 10 uM; in short: as §2
T3 sequence (whole entry): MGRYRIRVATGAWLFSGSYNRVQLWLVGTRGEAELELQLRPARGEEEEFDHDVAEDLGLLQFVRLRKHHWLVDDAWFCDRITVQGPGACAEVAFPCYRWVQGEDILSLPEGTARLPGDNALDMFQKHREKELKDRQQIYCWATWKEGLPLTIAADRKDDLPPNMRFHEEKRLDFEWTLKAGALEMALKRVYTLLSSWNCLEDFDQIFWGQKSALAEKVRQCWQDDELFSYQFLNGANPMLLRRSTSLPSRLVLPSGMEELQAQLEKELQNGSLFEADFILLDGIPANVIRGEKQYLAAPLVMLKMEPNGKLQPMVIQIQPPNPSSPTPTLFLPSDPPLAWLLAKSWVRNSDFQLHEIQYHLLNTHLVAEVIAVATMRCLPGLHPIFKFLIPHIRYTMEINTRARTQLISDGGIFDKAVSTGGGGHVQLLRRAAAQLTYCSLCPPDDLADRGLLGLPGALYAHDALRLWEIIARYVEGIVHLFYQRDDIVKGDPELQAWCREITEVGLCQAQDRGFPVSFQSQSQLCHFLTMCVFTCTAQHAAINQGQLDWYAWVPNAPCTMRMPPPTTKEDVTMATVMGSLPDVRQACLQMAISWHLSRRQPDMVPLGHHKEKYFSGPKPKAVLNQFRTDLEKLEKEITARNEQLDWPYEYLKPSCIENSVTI

Row | SMILES | IC50 [1] [nM] | IC50 [2] [nM] | IC50 [3] [nM] | Activity [4] [%] | Activity [5] [%]
1 | CCCCCCCCCCCCCC1=C(OC)C(=O)C=C(OC)C1=O | 260 | 230 | 310 | 84.1 | 58.8
2 | N#C/C(=C\c1ccc(O)c(O)c1)C(=O)OC/C=C/c1ccccc1 | – | – | – | 5.2 | 0.91
3 | COC1=CC(=O)C(O)=C(C/C=C(\C)CC/C=C(\C)CCC=C(C)C)C1=O | 5600 | 1900 | 2400 | 122 | 108
4 | CCCCCCCCCCCCCCC1=C(O)C(=O)C=C(OC)C1=O | 420 | 270 | 490 | 116 | 114
5 | CCCCCCCCCCCCCCC1=C(O)C(=O)C=C(O)C1=O | 170 | 3100 | 5100 | 139 | 101
6 | COC1=CC(=O)C(OC)=C(C/C=C(\C)CCC=C(C)C)C1=O | 3300 | 450 | 1600 | 127 | 90.3
7 | CCCCCCCCCCC1=C(O)C(=O)C=C(O)C1=O | 180 | 2000 | 7100 | 90 | 76
8 | CCCCCCCCCCCCCCCC1=C(O)C(=O)C=C(OC)C1=O | 270 | 390 | 860 | 103 | 92.8
9 | CCCCC1=C(OC)C(=O)C=C(OC)C1=O | 3300 | 3400 | 7900 | 103 | 103
10 | CCCCCCCCC1=C(OC)C(=O)C=C(OC)C1=O | 1200 | 320 | 570 | 123 | 89.6
11 | COC1=CC(=O)C(OC)=C(C/C=C(\C)CC/C=C(\C)CCC=C(C)C)C1=O | 1700 | 310 | 1200 | 136 | 139
12 | CCCCCCCCCCCCCCC1=C(OC)C(OC)=CC(=O)C1=O | 40 | 120 | 90 | 139 | 87.3
13 | CCCCCCCCCCCCC1=C(OC)C(=O)C=C(OC)C1=O | 610 | 630 | 490 | 127 | 138
14 | CCCCCCCCCCCCCCC1=C(OC)C(=O)C=C(OC)C1=O | 210 | 290 | 1400 | 116 | 84.5
15 | CCCCCCCCCCC1=C(O)C(=O)C=C(OC)C1=O | 4300 | 590 | 2700 | 123 | 122
16 | CCCCCCCCCCCCCC1=C(O)C(=O)C=C(O)C1=O [Rapanone] | 220 | 2500 | 4700 | 124 | 84.3
17 | CCCCCCC1=C(OC)C(=O)C=C(OC)C1=O | 2600 | 320 | 1400 | 101 | 102
18 | CCCCCCCCCCCCCCCC1=C(OC)C(=O)C=C(OC)C1=O | 270 | 390 | 860 | 115 | 87.3
19 | CCCCCCC1=C(OC)C(OC)=CC(=O)C1=O | 2600 | 330 | 990 | 91.7 | 18.6
20 | CCCCCCCCCCCC1=C(OC)C(=O)C=C(OC)C1=O | 930 | 200 | 590 | 93.4 | 161
21 | CCCCCCCCCCCC1=C(O)C(=O)C=C(OC)C1=O [5-O-METHYLEMBELIN] | 3800 | 680 | 1300 | 131 | 138
22 | CCCCCCCCCCC1=C(OC)C(=O)C=C(OC)C1=O | 1800 | 600 | 1700 | – | 144

— ChEMBL document CHEMBL3414543, “Novel series of benzoquinones with high potency against 5-lipoxygenase in human polymorphonuclear leukocytes” (Eur J Med Chem, 2015)
